Test system: Leishmania braziliensis
Assay: Antileishmanial activity against Leishmania braziliensis MHOM/BR/00/LTB300 promastigotes assessed as cell death after 2 days by MTT assay
Assay type: functional
Conditions: MHOM/BR/00/LTB300, 48 h, read-out: ID50 (the source's name)
How it was run: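 Parasites in exponential growth, in BHI-tryptose + 5% FBS for T. cruzi or RPMI + 5% FBS for L. braziliensis, 28 °C, 24-well plates. Compounds in DMSO; miltefosine in ethanol. 2-day exposure, two PBS-glucose (5.5 mM) washes, then MTT 0.4 mg/mL for 4 h at 28 °C. SDS-isopropanol lysis, OD read. Triplicates, six growth controls.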

Row | SMILES | IC50
1 | CCCCCCCCCCCCCCCCOP(=O)([O-])OCC[N+](C)(C)C [MILTEFOSINE] | 9 µM

Test system: Trypanosoma cruzi
Assay: Antitrypanosomal activity against Trypanosoma cruzi Tulahuen 2 epimastigotes assessed as growth inhibition at 25 uM after 5 days relative to control
Assay type: functional
Conditions: Tulahuen 2, 120 h, read-out: GI
How it was run: (§1)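 Epimastigotes grown axenically at 28 °C in BHI-tryptose + 5% FBS; a 10-day stationary culture was inoculated to 1 × 10⁶ cells/mL. Drug added from DMSO stock, final DMSO ≤0.4%, vehicle control. A600 read daily. PGI on day 5 corrects for day-0 absorbance, relative to control. […] Three independent experiments.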

Row | SMILES | inhibition of growth at 25 µM
2 | O=C(c1ccco1)c1c(C(F)(F)F)[n+]([O-])c2cc(C(F)(F)F)ccc2[n+]1[O-] | 100%
3 | CCC(=O)c1c(C(F)(F)F)[n+]([O-])c2cc(Cl)c(Cl)cc2[n+]1[O-] | 100%
4 | O=C(c1ccccc1)c1c(C(F)F)[n+]([O-])c2cc(Cl)c(Cl)cc2[n+]1[O-] | 100%
5 | COC(=O)c1c(C)[n+]([O-])c2cc(Cl)c(Cl)cc2[n+]1[O-] | 66%
6 | O=C(c1c(C(F)(F)F)[n+]([O-])c2ccccc2[n+]1[O-])N1CCN(c2ccccc2)CC1 | 100%
7 | CCOC(=O)c1c(-c2ccccc2)[n+]([O-])c2ccccc2[n+]1[O-] | 29%
8 | CCOC(=O)c1c(-c2ccccc2)[n+]([O-])c2cc(C)ccc2[n+]1[O-] | 13%
9 | Cc1c(C(=O)c2ccccc2)[n+]([O-])c2ccccc2[n+]1[O-] | 19%
10 | Cc1ccccc1NC(=O)c1c(C)[n+]([O-])c2cc(Cl)c(Cl)cc2[n+]1[O-] | 49%
11 | COc1ccc2c(c1)[n+]([O-])c(C(F)(F)F)c(C(=O)c1ccccc1)[n+]2[O-] | 98%
12 | Cc1c(C(=O)c2ccccc2)[n+]([O-])c2ccc(Cl)cc2[n+]1[O-] | 33%
13 | CCOC(=O)c1c(C)[n+]([O-])c2cc(Cl)c(Cl)cc2[n+]1[O-] | 32%
14 | Cc1c(C(=O)c2ccccc2)[n+]([O-])c2cc(Cl)c(Cl)cc2[n+]1[O-] | 91%
15 | Cc1c(C(=O)Nc2ccccc2)[n+]([O-])c2cc(Cl)c(Cl)cc2[n+]1[O-] | 61%
16 | O=C(c1cccs1)c1c(C(F)(F)F)[n+]([O-])c2ccccc2[n+]1[O-] | 100%
17 | O=C(c1ccccc1)c1c(C(F)(F)F)[n+]([O-])c2cc(Cl)c(Cl)cc2[n+]1[O-] | 100%

Row | SMILES | inhibition of growth at 25 µM
18 | Cc1c(C(=O)NC(C)(C)C)[n+]([O-])c2cc(Cl)c(Cl)cc2[n+]1[O-] | 28%
19 | Cc1cc2c(cc1C)[n+]([O-])c(C(=O)c1ccccc1)c(C)[n+]2[O-] | 3%
20 | O=C(c1ccccc1)c1c(C(F)F)[n+]([O-])c2cc(F)ccc2[n+]1[O-] | 100%
21 | CC(=O)c1c(C)[n+]([O-])c2cc(C)c(C)cc2[n+]1[O-] | 2%
22 | CC(C)(C)C(=O)c1c(C(F)(F)F)[n+]([O-])c2ccccc2[n+]1[O-] | 26%
23 | O=C(c1ccco1)c1c(C(F)(F)F)[n+]([O-])c2ccccc2[n+]1[O-] | 100%
24 | O=C(c1cccc2ccccc12)c1c(C(F)(F)F)[n+]([O-])c2cc(F)c(F)cc2[n+]1[O-] | 100%
25 | COC(=O)c1c(C)[n+]([O-])c2cc(C)c(C)cc2[n+]1[O-] | 10%
26 | O=C(c1ccccc1)c1nc2ccccc2nc1C(F)(F)F | 49%
27 | Cc1cc2c(cc1C)[n+]([O-])c(Cc1ccccc1)c(C)[n+]2[O-] | 0%
28 | CCOC(=O)c1c(-c2ccccc2)[n+]([O-])c2cc(C)c(C)cc2[n+]1[O-] | 0%
29 | Cc1c(Cc2ccccc2)[n+]([O-])c2cc(Cl)c(Cl)cc2[n+]1[O-] | 24%
30 | O=C(c1ccccc1)c1c(C(F)(F)F)[n+]([O-])c2cc(Cl)ccc2[n+]1[O-] | 90%
31 | O=C(c1ccco1)c1c(C(F)(F)F)[n+]([O-])c2ccc(C(F)(F)F)cc2[n+]1[O-] | 100%
32 | COc1ccc2c(c1)[n+]([O-])c(C(F)F)c(C(=O)c1ccccc1)[n+]2[O-] | 100%

Test system: not listed separately
Assay: Cytotoxicity against mouse J774 cells
Assay type: cell-based
Conditions: read-out: ID50 (the source's name)

Row | SMILES | CC50
33 | O=C(c1c(C(F)(F)F)[n+]([O-])c2ccccc2[n+]1[O-])N1CCN(c2ccccc2)CC1 | 9.51 µM
34 | O=C(c1cccs1)c1c(C(F)(F)F)[n+]([O-])c2ccccc2[n+]1[O-] | 4.69 µM
35 | CC(C)(C)C(=O)c1c(C(F)(F)F)[n+]([O-])c2ccccc2[n+]1[O-] | 8.7 µM
36 | O=C(c1ccco1)c1c(C(F)(F)F)[n+]([O-])c2ccccc2[n+]1[O-] | 7.13 µM

Test system: Trypanosoma cruzi
Assay: Antitrypanosomal activity against Trypanosoma cruzi Tulahuen 2 epimastigotes assessed as growth inhibition after 5 days
Assay type: functional
Conditions: Tulahuen 2, 120 h, read-out: ID50
How it was run: as §1

Row | SMILES | IC50
37 | O=C(c1ccco1)c1c(C(F)(F)F)[n+]([O-])c2cc(C(F)(F)F)ccc2[n+]1[O-] | 5 µM
38 | CCC(=O)c1c(C(F)(F)F)[n+]([O-])c2cc(Cl)c(Cl)cc2[n+]1[O-] | 0.78 µM
39 | O=C(c1ccccc1)c1c(C(F)F)[n+]([O-])c2cc(Cl)c(Cl)cc2[n+]1[O-] | 4.7 µM
40 | O=C(c1c(C(F)(F)F)[n+]([O-])c2ccccc2[n+]1[O-])N1CCN(c2ccccc2)CC1 | 0.76 µM
41 | COc1ccc2c(c1)[n+]([O-])c(C(F)(F)F)c(C(=O)c1ccccc1)[n+]2[O-] | 3.5 µM
42 | Cc1c(C(=O)c2ccccc2)[n+]([O-])c2cc(Cl)c(Cl)cc2[n+]1[O-] | 11.8 µM
43 | O=C(c1cccs1)c1c(C(F)(F)F)[n+]([O-])c2ccccc2[n+]1[O-] | 1.1 µM
44 | O=C(c1ccccc1)c1c(C(F)(F)F)[n+]([O-])c2cc(Cl)c(Cl)cc2[n+]1[O-] | 2.4 µM
45 | O=C(c1ccccc1)c1c(C(F)F)[n+]([O-])c2cc(F)ccc2[n+]1[O-] | 6.3 µM
46 | O=C(c1ccco1)c1c(C(F)(F)F)[n+]([O-])c2ccccc2[n+]1[O-] | 2.4 µM
47 | O=C(c1cccc2ccccc12)c1c(C(F)(F)F)[n+]([O-])c2cc(F)c(F)cc2[n+]1[O-] | 3.9 µM
48 | O=C(c1ccccc1)c1c(C(F)(F)F)[n+]([O-])c2cc(Cl)ccc2[n+]1[O-] | 3 µM
49 | O=C(c1ccco1)c1c(C(F)(F)F)[n+]([O-])c2ccc(C(F)(F)F)cc2[n+]1[O-] | 4.8 µM
50 | COc1ccc2c(c1)[n+]([O-])c(C(F)F)c(C(=O)c1ccccc1)[n+]2[O-] | 10 µM

Test system: not listed separately
Assay: Selectivity index, ratio of ID50 for mouse J774 cells to ID50 for Trypanosoma cruzi Tulahuen 2 epimastigotes
Assay type: toxicity, cell-based
Conditions: J774 cells versus Trypanosoma cruzi Tulahuen 2 epimastigotes, read-out: Selectivity Index

Row | SMILES | selectivity ratio
51 | O=C(c1c(C(F)(F)F)[n+]([O-])c2ccccc2[n+]1[O-])N1CCN(c2ccccc2)CC1 | 12.5
52 | O=C(c1cccs1)c1c(C(F)(F)F)[n+]([O-])c2ccccc2[n+]1[O-] | 4.3
53 | CC(C)(C)C(=O)c1c(C(F)(F)F)[n+]([O-])c2ccccc2[n+]1[O-] | < 0.3
54 | O=C(c1ccco1)c1c(C(F)(F)F)[n+]([O-])c2ccccc2[n+]1[O-] | 3
